ChEMBL document CHEMBL3244007, “Resolution of antimalarial agents via complex formation with alpha-(2,4,5,7-tetranitro-9-fluorenylideneaminooxy) propionic acid” (J Med Chem, 1978)
Active and inactive are the calls of the source. No cut-off for these calls is given here.

Legend:
Plasmodium berghei [1] = experiment: Antimalarial activity against Plasmodium berghei infected in mouse assessed as change in mean survival time at 1.25 mg/kg (reference value: 6.2 +/- 0.5 days); type: functional
Plasmodium berghei [2] = experiment: Antimalarial activity against Plasmodium berghei infected in mouse assessed as change in mean survival time at 2.5 mg/kg (reference value: 6.2 +/- 0.5 days); type: functional
Plasmodium berghei [3] = experiment: Antimalarial activity against Plasmodium berghei infected in mouse assessed as change in mean survival time at 5 mg/kg (reference value: 6.2 +/- 0.5 days); type: functional
Plasmodium berghei [4] = experiment: Antimalarial activity against Plasmodium berghei infected in mouse assessed as change in mean survival time at 10 mg/kg (reference value: 6.2 +/- 0.5 days); type: functional
Plasmodium berghei [5] = experiment: Antimalarial activity against Plasmodium berghei infected in mouse assessed as change in mean survival time at 20 mg/kg (reference value: 6.2 +/- 0.5 days); type: functional
Plasmodium berghei [6] = experiment: Antimalarial activity against Plasmodium berghei infected in mouse assessed as change in mean survival time at 40 mg/kg (reference value: 6.2 +/- 0.5 days); type: functional
Plasmodium berghei [7] = experiment: Antimalarial activity against Plasmodium berghei infected in mouse assessed as change in mean survival time at 80 mg/kg (reference value: 6.2 +/- 0.5 days); type: functional
Plasmodium cynomolgi [8] = experiment: Antimalarial activity against Plasmodium cynomolgi infected in rhesus monkey assessed as relapse time at 0.375 mg/kg qd for 7 days in presence of chloroquine; type: functional
Plasmodium cynomolgi [9] = experiment: Antimalarial activity against Plasmodium cynomolgi infected in rhesus monkey assessed as relapse time at 0.5 mg/kg qd for 7 days in presence of chloroquine; type: functional
Mus musculus [10] = experiment: Toxicity in mouse infected with Plasmodium berghei assessed as mortality at 160 mg/kg after 2 to 5 days; type: organism-based; parameters: dose 160 mg/kg; settings: in vivo
Mus musculus [11] = experiment: Toxicity in mouse infected with Plasmodium berghei assessed as mortality at 320 mg/kg after 2 to 5 days; type: organism-based; parameters: dose 320 mg/kg; settings: in vivo
Mus musculus [12] = experiment: Toxicity in mouse infected with Plasmodium berghei assessed as mortality at 640 mg/kg after 2 to 5 days; type: organism-based; parameters: dose 640 mg/kg; settings: in vivo
Rhesus monkey = experiment: Toxicity in rhesus monkey at 0.375 to 0.75 mg/kg; type: organism-based, Macaca mulatta; parameters: dose 0.375-0.75 mg/kg; settings: in vivo
Plasmodium berghei [13] = experiment: Antimalarial activity against Plasmodium berghei infected in mouse assessed as change in mean survival time at 160 mg/kg (reference value: 6.2 +/- 0.5 days); type: functional
Plasmodium berghei [14] = experiment: Antimalarial activity against Plasmodium berghei infected in mouse assessed as change in mean survival time at 320 mg/kg (reference value: 6.2 +/- 0.5 days); type: functional
Plasmodium berghei [15] = experiment: Antimalarial activity against Plasmodium berghei infected in mouse assessed as change in mean survival time at 640 mg/kg (reference value: 6.2 +/- 0.5 days); type: functional
Plasmodium cynomolgi [16] = experiment: Antimalarial activity against Plasmodium cynomolgi infected in rhesus monkey assessed as cured animal at 0.75 mg/kg qd for 7 days measured after 105 days in presence of chloroquine; type: functional, organism-based; parameters: dose 0.75 mg/kg
Method in brief: (§1)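 Test compounds were given as phosphate salts, with doses expressed as free base, once daily for 7 days together with chloroquine at 2.5 mg per kg body weight. An animal was scored as cured when thick blood films stayed parasite-negative for 105 days or more after the last dose.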

Plasmodium cynomolgi [17] = experiment: Antimalarial activity against Plasmodium cynomolgi infected in rhesus monkey assessed as cured animal at 0.375 mg/kg qd for 7 days measured after 105 days in presence of chloroquine; type: functional, organism-based; parameters: dose 0.375 mg/kg; method in brief: as §1
Plasmodium cynomolgi [18] = experiment: Antimalarial activity against Plasmodium cynomolgi infected in rhesus monkey assessed as cured animal at 0.5 mg/kg qd for 7 days measured after 105 days in presence of chloroquine; type: functional, organism-based; parameters: dose 0.5 mg/kg; method in brief: as §1

| SMILES | MST (Plasmodium berghei [1]) [days] | MST (Plasmodium berghei [2]) [days] | MST (Plasmodium berghei [3]) [days] | MST (Plasmodium berghei [4]) [days] | MST (Plasmodium berghei [5]) [days] | MST (Plasmodium berghei [6]; 40 mg/kg) [days] | MST (Plasmodium berghei [7]; 80 mg/kg) [days] | also measured |
| --- | --- | --- | --- | --- | --- | --- | --- | --- |
| CCCCN(CCCC)CCC(O)c1cc2c(Cl)cc(Cl)cc2c2cc(C(F)(F)F)ccc12 (stereo in doubt; (+)-8) [HALOFANTRINE] | 0.5 | 3.1 | 7.5 | 10.3 | 11.1 | 14.5 | 16.9 |  |
| CCCCN(CCCC)CC(O)c1cc(-c2ccc(Cl)c(Cl)c2)nc2c(Cl)cc(Cl)cc12 (single isomer, unassigned; (+)) | 0.5 | 0.5 | 3.5 | 6.9 | 10 | 11.8 |  |  |
| CCCCN(CCCC)CCC(O)c1cc2c(Cl)cc(Cl)cc2c2cc(C(F)(F)F)ccc12 (stereo in doubt; (-)-8) [HALOFANTRINE] | 0.1 | 0.3 | 1.5 | 5.1 | 8.9 | 12.5 | 13.2 |  |
| COc1cc(NC(C)CCCN)c2ncccc2c1.O=P(O)(O)O.O=P(O)(O)O (single isomer, unassigned; (-)) [PRIMAQUINE PHOSPHATE] |  |  |  |  |  |  |  | Time (Plasmodium cynomolgi [8]): 11 days; Time (Plasmodium cynomolgi [9]): 16 days |
| Nc1nc(N)c2c(n1)CCC(S(=O)(=O)c1ccc3ccccc3c1)C2 (single isomer, unassigned; (-)) | 1.3 | 3.1 | 4.9 | 7.1 | 11.3 |  |  | Activity (Mus musculus [10]): Toxic; Activity (Mus musculus [11]): Toxic; Activity (Mus musculus [12]): Toxic |
| CCCCN(CCCC)CC(O)c1cc(-c2ccc(C(F)(F)F)cc2)nc(-c2ccc(C(F)(F)F)cc2)c1 (stereo in doubt; (+)-2) |  |  |  | 3.9 | 10.7 | 18.1 | 25.6 |  |
| COc1cc(NC(C)CCCN)c2ncccc2c1.O=P(O)(O)O.O=P(O)(O)O (stereo in doubt; (+)-5) [PRIMAQUINE PHOSPHATE] |  |  |  |  |  |  |  | Time (Plasmodium cynomolgi [8]): 10 days; Time (Plasmodium cynomolgi [9]): 28 days; Activity (Rhesus monkey): Toxic |
| CCCCN(CCCC)CCC(O)c1cc2c(Cl)cc(Cl)cc2c2cc(C(F)(F)F)ccc12 (racemic) [HALOFANTRINE] |  |  | 9.3 | 14.9 |  |  |  |  |
| CCCCCCCN(CCCCCCC)CC(O)c1cc2ccccc2c2cc(Br)ccc12 (single isomer, unassigned; (+)) |  |  |  |  | 0.5 | 1.7 | 4.1 | MST (Plasmodium berghei [13]; 160 mg/kg): 6.7 days; MST (Plasmodium berghei [14]; 320 mg/kg): 9.3 days; MST (Plasmodium berghei [15]): 14.9 days |
| Nc1nc(N)c2c(n1)CCC(S(=O)(=O)c1ccc3ccccc3c1)C2 (single isomer, unassigned; (+)) |  |  |  |  | 0.3 |  |  | MST (Plasmodium berghei [6]): 1.7 days; MST (Plasmodium berghei [7]): 4.5 days; MST (Plasmodium berghei [13]): 6.9 days; MST (Plasmodium berghei [14]): 9.1 days |
| CCCCN(CCCC)CC(O)c1cc(-c2ccc(Cl)c(Cl)c2)nc2c(Cl)cc(Cl)cc12 (single isomer, unassigned; (-)) |  |  |  |  | 3.8 | 7.8 | 9 | MST (Plasmodium berghei [13]): 12.8 days |
| CCCCN(CCCC)CC(O)c1cc(-c2ccc(C(F)(F)F)cc2)nc(-c2ccc(C(F)(F)F)cc2)c1 (racemic) |  |  |  | 5.5 | 8.6 |  |  |  |
| CCCCCCCN(CCCCCCC)CC(O)c1cc2ccccc2c2cc(Br)ccc12 (stereo in doubt; (-)-3) |  |  |  |  | 0.3 | 2.1 | 3.9 | MST (Plasmodium berghei [13]; 160 mg/kg): 5.3 days; MST (Plasmodium berghei [14]; 320 mg/kg): 6.1 days; MST (Plasmodium berghei [15]): 11.1 days |
| Nc1nc(N)c2c(n1)CCC(S(=O)(=O)c1ccc3ccccc3c1)C2 (racemic) | 4.9 | 7.5 | 10.7 | 11.9 |  |  |  |  |
| COc1cc(NC(C)CCCN)c2ncccc2c1 (single isomer, unassigned; (-)) |  |  |  |  |  |  |  | Activity (Plasmodium cynomolgi [16]): Active |
| COc1cc(NC(C)CCCN)c2ncccc2c1 (racemic) |  |  |  |  |  |  |  | Activity (Plasmodium cynomolgi [16]): Active; Activity (Plasmodium cynomolgi [17]): inactive; Activity (Plasmodium cynomolgi [18]): Active |
| CCCCCCCN(CCCCCCC)CC(O)c1cc2ccccc2c2cc(Br)ccc12 (racemic) |  |  |  |  | 2.9 | 6.9 | 11.3 | MST (Plasmodium berghei [13]; 160 mg/kg): 15.3 days; MST (Plasmodium berghei [14]; 320 mg/kg): 25.9 days |
| COc1cc(NC(C)CCCN)c2ncccc2c1 (stereo in doubt; (+)-5) |  |  |  |  |  |  |  | Activity (Plasmodium cynomolgi [16]): Active |
| CCCCN(CCCC)CC(O)c1cc(-c2ccc(C(F)(F)F)cc2)nc(-c2ccc(C(F)(F)F)cc2)c1 (single isomer, unassigned; (-)) |  |  |  | 1.3 | 3.1 | 10.5 | 13.1 | MST (Plasmodium berghei [13]): 19.9 days |
| CCCCN(CCCC)CC(O)c1cc(-c2ccc(Cl)c(Cl)c2)nc2c(Cl)cc(Cl)cc12 (racemic) | 0.3 | 4.1 | 6.1 | 10.7 | 14.9 | 11.9 | 22.9 |  |
